In ChEMBL document CHEMBL5230168, “Design, synthesis, and biological evaluation of new arjunolic acid derivatives as anticancer agents” (RSC Med Chem, 2023):

Legend:
PANC-1 [1] = experiment: Cytotoxicity against human PANC-1 cells assessed as inhibition of cell growth incubated for 72 hrs by MTT assay; assay type: functional, cell-based; details: PANC-1, 72 h
Outline: (§1)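 Cells seeded per well (HT-29 4500, PANC-1 4000, SK-MEL-28 3200, A375 1200, A549 2500, H2170 and BJ 10 000) and left 24 h. They were then exposed to increasing concentrations for 72 h and incubated 1 h with MTT 0.5 mg mL−1. Formazan was dissolved in DMSO and absorbance read at 550 nm. IC50 from three independent experiments. Final DMSO ≤0.5%.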

HT-29 [2] = experiment: Cytotoxicity against human HT-29 cells assessed as inhibition of cell growth incubated for 72 hrs by MTT assay; assay type: functional, cell-based; details: HT-29, 72 h; outline: as §1
A-375 = experiment: Cytotoxicity against human A-375 cells assessed as inhibition of cell growth incubated for 72 hrs by MTT assay; assay type: functional, cell-based; details: A-375, 72 h; outline: as §1
SK-MEL-28 = experiment: Cytotoxicity against human SK-MEL-28 cells assessed as inhibition of cell growth incubated for 72 hrs by MTT assay; assay type: functional, cell-based; details: SK-MEL-28, 72 h; outline: as §1
A549 = experiment: Cytotoxicity against human A549 cells assessed as inhibition of cell growth incubated for 72 hrs by MTT assay; assay type: functional, cell-based; details: A549, 72 h; outline: as §1
NCI-H2170 = experiment: Cytotoxicity against human NCI-H2170 cells assessed as inhibition of cell growth incubated for 72 hrs by MTT assay; assay type: functional, cell-based; details: NCI-H2170, 72 h; outline: as §1
PANC-1 [3] = experiment: Potency index, ratio of Arjunolic acid IC50 to test compound IC50 for cytotoxicity against human PANC-1 cells assessed as inhibition of cell growth incubated for 72 hrs by MTT assay; assay type: functional
Outline: (§2)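 Potency index: arjunolic acid IC50 divided by derivative IC50 from the 72 h MTT assay on HT-29 (4500 cells/well) or PANC-1 (4000 cells/well). IC50 from three independent experiments.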

HT-29 [4] = experiment: Potency index, ratio of Arjunolic acid IC50 to test compound IC50 for cytotoxicity against human HT-29 cells assessed as inhibition of cell growth incubated for 72 hrs by MTT assay; assay type: functional; outline: as §2
[5] = Cytotoxicity against human BJ cells assessed as inhibition of cell growth incubated for 72 hrs by MTT assay; assay type: toxicity, cell-based; outline: as §1
[6] = Selectivity index, ratio of IC50 for cytotoxicity against human BJ cells to IC50 for cytotoxicity against human PANC-1; assay type: toxicity, cell-based; details: BJ cells and PANC-1 cells, read-out: Ratio IC50
Outline: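 Selectivity index: BJ fibroblast IC50 over PANC-1 IC50, both from the 72 h MTT assay with 24 h pre-seeding (10 000 and 4000 cells/well). IC50 from three independent experiments.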

Row | SMILES | IC50 (PANC-1 [1]) | IC50 (HT-29 [2]) | other results
1 | C=CCOC(=O)[C@]12CCC(C)(C)C[C@H]1C1=CC[C@@H]3[C@@]4(C)C[C@@H](O)OC[C@](C)(C=O)[C@@H]4CC[C@@]3(C)[C@]1(C)CC2 | 4.92 µM | 4.38 µM | –
2 | CC1(C)CC[C@]2(C(=O)O)CC[C@]3(C)C(=CC[C@@H]4[C@@]5(C)C(C=O)=C[C@@](C)(CO)[C@@H]5CC[C@]43C)[C@@H]2C1 | 5.27 µM | 5.73 µM | –
3 | CC1(C)CC[C@]2(C(N)=O)CC[C@]3(C)C(=CC[C@@H]4[C@@]5(C)C(C=O)=C[C@@](C)(CO)[C@@H]5CC[C@]43C)[C@@H]2C1 | 3.74 µM | 5.81 µM | –
4 | C=CCOC(=O)[C@]12CCC(C)(C)C[C@H]1C1=CC[C@@H]3[C@@]4(C)C(C=O)=C[C@@](C)(CO)[C@@H]4CC[C@@]3(C)[C@]1(C)CC2 | 0.84 µM | 0.55 µM | IC50 (A-375): 590 nM; IC50 (SK-MEL-28): 530 nM; IC50 (A549): 820 nM; IC50 (NCI-H2170): 1510 nM
5 | CC(=O)OC[C@@]1(C)[C@@H]2CC[C@]3(C)[C@H](CC=C4[C@@H]5CC(C)(C)CC[C@]5(C(=O)O)CC[C@]43C)[C@@]2(C)C[C@@H](OC(C)=O)[C@@H]1OC(C)=O | 14.9 µM | 12.4 µM | –
6 | CCNC(=O)[C@]12CCC(C)(C)C[C@H]1C1=CC[C@@H]3[C@@]4(C)C(C=O)=C[C@@](C)(CO)[C@@H]4CC[C@@]3(C)[C@]1(C)CC2 | 4.15 µM | 3.43 µM | –
7 | CC1(C)CC[C@]2(C(=O)O)CC[C@]3(C)C(=CC[C@@H]4[C@@]5(C)C[C@@H](O)[C@H](O)[C@@](C)(CO)[C@@H]5CC[C@]43C)[C@@H]2C1 [ARJUNOLIC ACID] | 56.3 µM | 36.4 µM | –
8 | CC1(C)CC[C@]2(C(=O)O)CC[C@]3(C)C(=CC[C@@H]4[C@@]5(C)C[C@@H](O)OC[C@](C)(C=O)[C@@H]5CC[C@]43C)[C@@H]2C1 | > 30 µM | > 30 µM | –
9 | COC(=O)[C@]12CCC(C)(C)C[C@H]1C1=CC[C@@H]3[C@@]4(C)C[C@@H](O)[C@H](O)[C@@](C)(CO)[C@@H]4CC[C@@]3(C)[C@]1(C)CC2 | 19.7 µM | 16.7 µM | Ratio IC50 (PANC-1 [3]): 2.7; Ratio IC50 (HT-29 [4]): 2.2
10 | CCOC(=O)[C@]12CCC(C)(C)C[C@H]1C1=CC[C@@H]3[C@@]4(C)C[C@@H](O)[C@H](O)[C@@](C)(CO)[C@@H]4CC[C@@]3(C)[C@]1(C)CC2 | 20.2 µM | 11.6 µM | Ratio IC50 (PANC-1 [3]): 2.7; Ratio IC50 (HT-29 [4]): 3.1
11 | COC(=O)[C@]12CCC(C)(C)C[C@H]1C1=CC[C@@H]3[C@@]4(C)C(C=O)=C[C@@](C)(CO)[C@@H]4CC[C@@]3(C)[C@]1(C)CC2 | 0.82 µM | 0.87 µM | IC50 (A-375): 850 nM; IC50 (SK-MEL-28): 850 nM; IC50 (A549): 1220 nM; IC50 (NCI-H2170): 2110 nM
12 | CNC(=O)[C@]12CCC(C)(C)C[C@H]1C1=CC[C@@H]3[C@@]4(C)C(C=O)=C[C@@](C)(CO)[C@@H]4CC[C@@]3(C)[C@]1(C)CC2 | 2.38 µM | 7.41 µM | –
13 | CCCCOC(=O)[C@]12CCC(C)(C)C[C@H]1C1=CC[C@@H]3[C@@]4(C)C[C@@H](O)OC[C@](C)(C=O)[C@@H]4CC[C@@]3(C)[C@]1(C)CC2 | 4.58 µM | 4.46 µM | –
14 | C=CCOC(=O)[C@]12CCC(C)(C)C[C@H]1C1=CC[C@@H]3[C@@]4(C)C[C@@H](O)[C@H](O)[C@@](C)(CO)[C@@H]4CC[C@@]3(C)[C@]1(C)CC2 | 18.9 µM | 12.8 µM | Ratio IC50 (PANC-1 [3]): 3; Ratio IC50 (HT-29 [4]): 2.8
15 | CCOC(=O)[C@]12CCC(C)(C)C[C@H]1C1=CC[C@@H]3[C@@]4(C)C[C@@H](O)OC[C@](C)(C=O)[C@@H]4CC[C@@]3(C)[C@]1(C)CC2 | 7.14 µM | 6.7 µM | –
16 | CNC(=O)[C@]12CCC(C)(C)C[C@H]1C1=CC[C@@H]3[C@@]4(C)C[C@@H](OC(C)=O)[C@H](OC(C)=O)[C@@](C)(COC(C)=O)[C@@H]4CC[C@@]3(C)[C@]1(C)CC2 | 0.93 µM | 16.5 µM | Ratio IC50 (PANC-1 [3]): 60
17 | CC1(C)CC[C@]2(C(N)=O)CC[C@]3(C)C(=CC[C@@H]4[C@@]5(C)C[C@@H](O)OC[C@](C)(C=O)[C@@H]5CC[C@]43C)[C@@H]2C1 | 29.3 µM | – | –
18 | CCNC(=O)[C@]12CCC(C)(C)C[C@H]1C1=CC[C@@H]3[C@@]4(C)C[C@@H](O)[C@H](O)[C@@](C)(CO)[C@@H]4CC[C@@]3(C)[C@]1(C)CC2 | 27.6 µM | 25.5 µM | –
19 | CCNC(=O)[C@]12CCC(C)(C)C[C@H]1C1=CC[C@@H]3[C@@]4(C)C[C@@H](OC(C)=O)[C@H](OC(C)=O)[C@@](C)(COC(C)=O)[C@@H]4CC[C@@]3(C)[C@]1(C)CC2 | 0.63 µM | 1.17 µM | Ratio IC50 (PANC-1 [3]): 89
20 | CCCCOC(=O)[C@]12CCC(C)(C)C[C@H]1C1=CC[C@@H]3[C@@]4(C)C[C@@H](O)[C@H](O)[C@@](C)(CO)[C@@H]4CC[C@@]3(C)[C@]1(C)CC2 | 20.2 µM | 13.7 µM | Ratio IC50 (PANC-1 [3]): 2.7; Ratio IC50 (HT-29 [4]): 2.7
21 | CCCCOC(=O)[C@]12CCC(C)(C)C[C@H]1C1=CC[C@@H]3[C@@]4(C)C(C=O)=C[C@@](C)(CO)[C@@H]4CC[C@@]3(C)[C@]1(C)CC2 | 0.43 µM | 0.55 µM | IC50 (A-375): 550 nM; IC50 (SK-MEL-28): 450 nM; IC50 (A549): 580 nM; IC50 (NCI-H2170): 1300 nM; IC50 at 72 h [5]: 2790 nM; selectivity ratio [6]: 6.5
22 | CCNC(=O)[C@]12CCC(C)(C)C[C@H]1C1=CC[C@@H]3[C@@]4(C)C[C@@H](O)OC[C@](C)(C=O)[C@@H]4CC[C@@]3(C)[C@]1(C)CC2 | 22 µM | – | –
23 | CNC(=O)[C@]12CCC(C)(C)C[C@H]1C1=CC[C@@H]3[C@@]4(C)C[C@@H](O)[C@H](O)[C@@](C)(CO)[C@@H]4CC[C@@]3(C)[C@]1(C)CC2 | > 30 µM | > 30 µM | –
24 | COC(=O)[C@]12CCC(C)(C)C[C@H]1C1=CC[C@@H]3[C@@]4(C)C[C@@H](O)OC[C@](C)(C=O)[C@@H]4CC[C@@]3(C)[C@]1(C)CC2 | 6.7 µM | 5.59 µM | –
25 | CNC(=O)[C@]12CCC(C)(C)C[C@H]1C1=CC[C@@H]3[C@@]4(C)C[C@@H](O)OC[C@](C)(C=O)[C@@H]4CC[C@@]3(C)[C@]1(C)CC2 | 16.6 µM | 25.9 µM | –
26 | CC1(C)CC[C@]2(C(N)=O)CC[C@]3(C)C(=CC[C@@H]4[C@@]5(C)C[C@@H](O)[C@H](O)[C@@](C)(CO)[C@@H]5CC[C@]43C)[C@@H]2C1 | > 30 µM | > 30 µM | –
27 | CC(=O)OC[C@@]1(C)[C@@H]2CC[C@]3(C)[C@H](CC=C4[C@@H]5CC(C)(C)CC[C@]5(C(N)=O)CC[C@]43C)[C@@]2(C)C[C@@H](OC(C)=O)[C@@H]1OC(C)=O | 3.63 µM | 19.3 µM | Ratio IC50 (PANC-1 [3]): 15
